In ChEMBL document CHEMBL1122536, “Novel pyrimidine and 1,3,5-triazine hypolipidemic agents” (J Med Chem, 1984):

How the values were obtained:
[1] = test system: Rattus norvegicus; test: Hypolipidemic activity was assessed by measuring triglycerides in Sprague-Dawley male rats at 50 mg/kg; format: functional
Summary of the method: (§1)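 Male Sprague-Dawley rats (185-g mean bodyweight) on a normal diet were dosed orally for 4 consecutive days at 50 mg/kg or 200 mg/kg. They were fasted 18 h, and blood was drawn from the abdominal aorta 24 h after the last dose. Serum total cholesterol, triglycerides (mg/100 mL) and lipoprotein α-cholesterol (% of total cholesterol) were measured. Groups of 10–40 rats were compared with controls by Student's t test.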

[2] = test system: Rattus norvegicus; test: Hypolipidemic activity was assessed by measuring cholesterol in Sprague-Dawley male rats at 50 mg/kg; format: functional; summary of the method: as §1
[3] = test system: Rattus norvegicus; test: Hypolipidemic activity was assessed by measuring alpha-cholesterol in Sprague-Dawley male rats at 50 mg/kg; format: functional; summary of the method: as §1
[4] = Compound was evaluated for the dose that causes […] in Sprague-Dawley male rats; format: ADME, organism-based; conditions: rat, in vivo
[5] = test system: Rattus norvegicus; test: Hypolipidemic activity was assessed by measuring alpha-cholesterol in Sprague-Dawley male rats at 200 mg/kg; format: functional; summary of the method: as §1
[6] = test system: Rattus norvegicus; test: Hypolipidemic activity was assessed by measuring cholesterol in Sprague-Dawley male rats at 200 mg/kg; format: functional; summary of the method: as §1
[7] = test system: Rattus norvegicus; test: Hypolipidemic activity was assessed by measuring triglycerides in Sprague-Dawley male rats at 200 mg/kg; format: functional; summary of the method: as §1
[8] = Evaluated for the dose that causes 50 % lethality in Sprague-Dawley male rats; format: ADME, organism-based; conditions: rat, in vivo
[9] = test system: Rattus norvegicus; test: Hypolipidemic activity was assessed by measuring body weight in F 344 rats at 20 mg/kg
[10] = test system: Rattus norvegicus; test: Hyperlipidemic activity was assessed by measuring liver weight in Sprague-Dawley male rats at 50 mg/kg; format: functional
Summary of the method: (§2)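 Sprague-Dawley rats were fed the hyperlipidemic Nath's diet for 15 days and dosed orally at 50 or 200 mg/kg, or at 6.25, 12.5 and 25 mg/kg on a diet with 0.5% cholesterol and cholic acid. After an 18-h fast they were killed on day 16, 24 h after the last dose. Serum total cholesterol and triglycerides were assayed, and liver weight was expressed per 100 g bodyweight. Groups were compared with Nath's-diet controls by Student's t test.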

[11] = test system: Rattus norvegicus; test: Hyperlipidemic activity was assessed by measuring cholesterol in Sprague-Dawley male rats at 50 mg/kg; format: functional; summary of the method: as §2
[12] = test system: Rattus norvegicus; test: Hypolipidemic activity was assessed in Variation of the liver enzyme catalase was expressed as units per mg of protein in F 344 rats at 20 mg/kg
[13] = test system: Rattus norvegicus; test: Hyperlipidemic activity was assessed by measuring triglycerides in Sprague-Dawley male rats at 50 mg/kg; format: functional; summary of the method: as §2
[14] = test system: Rattus norvegicus; test: Hypolipidemic activity was assessed by measuring liver weight in Sprague-Dawley male rats at 50 mg/kg; format: functional; conditions: dose 20 mg/kg; in the assay text read “F 344 rats at 20 mg/kg” for “Sprague-Dawley male rats at 50 mg/kg”
[15] = test system: Rattus norvegicus; test: Hypolipidemic activity was assessed in Variation of the liver enzyme catalase was expressed as units per mg of protein. in F 344 rats at 20 mg/kg
[16] = test system: Rattus norvegicus; test: Hyperlipidemic activity was assessed by measuring cholesterol in Sprague-Dawley male rats at 200 mg/kg
[17] = test system: Rattus norvegicus; test: Hypolipidemic activity was assessed in Variation of the carnitine acetyl transferase was expressed as units per mg of protein in F 344 rats at 20 mg/kg
[18] = test system: Rattus norvegicus; test: Hypolipidemic activity was assessed by measuring liver weight in Sprague-Dawley male rats at 200 mg/kg; format: functional; summary of the method: as §2
[19] = test system: Rattus norvegicus; test: Hypolipidemic activity was assessed in Variation of palmitoyl-CoA oxide (umol/min mg) in F 344 rats at 20 mg/kg
[20] = test system: Rattus norvegicus; test: Hyperlipidemic activity was assessed by measuring triglycerides in Sprague-Dawley male rats at 200 mg/kg; format: functional; summary of the method: as §2
[21] = test system: Rattus norvegicus; test: Hypolipidemic activity was assessed in Variation of the enoyl-CoA oxide (umol/min mg) in F 344 rats at 20 mg/kg
[22] = test system: Rattus norvegicus; test: Hyperlipidemic activity was assessed by measuring liver weight in Sprague-Dawley male rats at 12.5 mg/kg; format: functional; summary of the method: as §2
[23] = test system: Rattus norvegicus; test: Hyperlipidemic activity was assessed in variation of palmitoyl-CoA oxide (umol/min mg) in F 344 rats at 20 mg/kg.
[24] = test system: Rattus norvegicus; test: Hyperlipidemic activity was assessed by measuring liver weight in Sprague-Dawley male rats at 25 mg/kg; format: functional; summary of the method: as §2
[25] = test system: Rattus norvegicus; test: Hyperlipidemic activity was assessed by measuring triglycerides in Sprague-Dawley male rats at 25 mg/kg; format: functional; summary of the method: as §2
[26] = test system: Rattus norvegicus; test: Hyperlipidemic activity was assessed by measuring cholesterol in Sprague-Dawley male rats at 12.5 mg/kg; format: functional; summary of the method: as §2
[27] = test system: Rattus norvegicus; test: Hypolipidemic activity was assessed in Variation of the liver enzyme catalase was expressed as units per mg of protein in F 344 rats at 20 mg/kg; remark: listed apart in the source
[28] = test system: Rattus norvegicus; test: Hyperlipidemic activity was assessed by measuring triglycerides in Sprague-Dawley male rats at 6.25 mg/kg; format: functional; summary of the method: as §2
[29] = test system: Rattus norvegicus; test: Hyperlipidemic activity was assessed by measuring cholesterol in Sprague-Dawley male rats at 25 mg/kg; format: functional; summary of the method: as §2
[30] = test system: Rattus norvegicus; test: Hyperlipidemic activity was assessed by measuring liver weight in Sprague-Dawley male rats at 6.25 mg/kg; format: functional; summary of the method: as §2
[31] = test system: Rattus norvegicus; test: Hyperlipidemic activity was assessed by measuring triglycerides in Sprague-Dawley male rats at 12.50 mg/kg; format: functional; conditions: dose 12.5 mg/kg; summary of the method: as §2
[32] = test system: Rattus norvegicus; test: Hyperlipidemic activity was assessed by measuring cholesterol in Sprague-Dawley male rats at 6.25 mg/kg; format: functional; summary of the method: as §2
[33] = test system: Rattus norvegicus; test: Hypolipidemic activity was assessed inVariation of the enoyl-CoA oxide (umol/min mg) in F 344 rats at 20 mg/kg.

CCCCCCCCSc1nc(Cl)cc(Nc2cccc(C)c2C)n1
Triglycerides [1]: 96.5 mg/100 mL
Cholesterol [2]: 63.2 mg 100ml-1
Alpha-cholesterol ([3]; dose 50 mg/kg): 67.7%

CN(C)c1nc(N)nc(Cl)n1
LD50 [4]: < 2000 mg/kg
Alpha-cholesterol [5]: 85.4%
Cholesterol [6]: <105.6 mg 100ml-1
Triglycerides [7]: < 78.2 mg/100 mL

Cc1cccc(Nc2cc(Cl)nc(S)n2)c1C
Alpha-cholesterol [5]: 73.2%
Cholesterol [6]: 76.3 mg 100ml-1
LD50 [8]: 1840 mg/kg
Triglycerides [7]: 95.6 mg/100 mL

CCOc1cc(Nc2cccc(C)c2C)nc(SCC(=O)NCCO)n1
Body weight [9]: 192 g
Liver weight [10]: 6.85 g 100g-1
Triglycerides [1]: < 64.3 mg/100 mL
Cholesterol [11]: <479.8 mg 100ml-1
Cholesterol [2]: <65.7 mg 100ml-1
Catalase [12]: 67.5 U/mg protein
LD50 [8]: 2500 mg/kg
Triglycerides [13]: <206.6 mg 100ml-1
Alpha-cholesterol ([3]; dose 50 mg/kg): 76.6%
Liver weight [14]: 5.9 g (100g of body weight)-1

Cc1cccc(Nc2cc(Cl)nc(N(C)C)n2)c1C [LODINIXIL]
Catalase [15]: 38 U/mg protein
Body weight [9]: 268 g
Cholesterol [16]: 771 mg 100ml-1
Triglycerides [1]: 96.5 mg/100 mL
Carnitine acetyl transferase [17]: 7 U/mg protein
Cholesterol [2]: 57.8 mg 100ml-1
Liver weight [18]: 5.97 g 100g-1
Palmitoyl-CoA oxid [19]: 0.015 µM/min/mg
LD50 [8]: < 2500 mg/kg
Triglycerides [20]: <182 mg 100ml-1
Alpha-cholesterol ([3]; dose 50 mg/kg): 69.6%
Enoyl-CoA hydratase [21]: 3.8 µM/min/mg
Liver weight [14]: 3.9 g (100g of body weight)-1

CN(C)c1nc(N)cc(Cl)n1
LD50 [4]: < 2500 mg/kg
Alpha-cholesterol [5]: <87.4%
Cholesterol [6]: 71.4 mg 100ml-1
Triglycerides [7]: < 89.9 mg/100 mL

Cc1cccc(N(C)c2cc(Cl)nc(S)n2)c1C
LD50 [4]: 1780 mg/kg
Alpha-cholesterol [5]: 74.4%
Cholesterol [6]: 65.8 mg 100ml-1
Triglycerides [7]: < 79.1 mg/100 mL

Cc1cccc(Nc2cc(Cl)nc(NCC(=O)O)n2)c1C [ARONIXIL]
Body weight [9]: 266 g
Liver weight [22]: 5.14 g 100g-1
Palmitoyl-CoA oxid [23]: 0.056 µM/min/mg
Triglycerides [1]: < 71.6 mg/100 mL
Carnitine acetyl transferase [17]: 11 U/mg protein
Cholesterol [2]: <63.6 mg 100ml-1
Liver weight [24]: 5.31 g 100g-1
Triglycerides [25]: 312.1 mg 100ml-1
Cholesterol [26]: 264.2 mg 100ml-1
Liver catalase [27]: 61 mg of protein
Triglycerides [28]: <205.2 mg 100ml-1
Cholesterol [29]: <215.4 mg 100ml-1
LD50 [8]: 1020 mg/kg
Liver weight [30]: 4.82 g 100g-1
Alpha-cholesterol ([3]; dose 50 mg/kg): 76.7%
Triglycerides [31]: 263.8 mg 100ml-1
Cholesterol [32]: 257.4 mg 100ml-1
Enoyl-CoA hydratase [33]: 3.7 uM min-1 (mg of protein)-1
Liver weight [14]: 4.2 g (100g of body weight)-1

Cc1cccc(N(C)c2cc(Cl)nc(N(C)C)n2)c1C
LD50 [4]: < 2500 mg/kg
Alpha-cholesterol [5]: 90%
Cholesterol [6]: 63.2 mg 100ml-1
Triglycerides [7]: 89.8 mg/100 mL

Cc1cccc(Nc2nc(Cl)nc(N(C)CC(=O)O)n2)c1C
LD50 [4]: 1220 mg/kg
Alpha-cholesterol [5]: 79.8%
Cholesterol [6]: 76.8 mg 100ml-1
Triglycerides [7]: < 74.6 mg/100 mL

CN(C)c1cc(Cl)nc(N(C)C)n1
Cholesterol [2]: <103.7 mg 100ml-1
LD50 [8]: < 2500 mg/kg
Alpha-cholesterol ([3]; dose 200 mg/kg, in the assay text read “200 mg/kg” for “50 mg/kg”): 75.7%

CSc1nc(Cl)cc(Nc2cccc(C)c2C)n1
Triglycerides [1]: 106 mg/100 mL
Cholesterol [2]: <54.2 mg 100ml-1
LD50 [8]: 1250 mg/kg
Alpha-cholesterol ([3]; dose 50 mg/kg): 72.3%

Cc1cccc(N(C)c2cc(Cl)nc(OCC(=O)O)n2)c1C
Triglycerides [1]: < 80.7 mg/100 mL
Cholesterol [2]: 66.4 mg 100ml-1
LD50 [8]: 1070 mg/kg
Alpha-cholesterol ([3]; dose 50 mg/kg): 87.2%
